The subject of one experiment is MDA-MB-23. The experiment is described as follows: Inhibition of colony formation in human MDA-MB-231 cells incubated for 24 hrs followed by culturing in fresh medium for 10 days by crystal violet staining based assay. The class given is functional, cell-based. Conditions: dose 0.25-1 µM. The method in brief: (§1)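 MDA-MB-231 seeded at 1.5×10^3 cells/well, 24 h attachment, then 24 h exposure to compound (0.25, 0.5, 1 µM) or DMSO; fresh medium for a further 10 days. Fixed in 4% paraformaldehyde 0.5 h at 4°C, crystal violet stained, dye dissolved in DMSO and absorbance read at 590 nm; performed three times.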

Experiment [1] deals with MDA-MB-231. The experiment is described as follows: Induction of mitochondrial membrane potential depolarization in human MDA-MB-231 cells assessed as proportion of cells with hyperpolarized MMP at 1 uM incubated for 18 hrs by JC-1 staining based flow cytometry (reference value: 98.4%). The class given is functional. In general terms: Flow cytometry measures light scatter and fluorescence of single cells or particles in a stream.

Experiment [2] can be described thus: Induction of intracellular reactive oxygen species generation in human MDA-MB-231 cells assessed as proportion of FL1-H positive cells at 2 uM pretreated with ROS scavenger, NAC for 2 hrs prior to incubation with compound and measured after 24 hrs by DCFH-DA staining based flow cytometry analysis (reference value: 47.8%). The format is functional, MDA-MB-23. Put shortly: (§2)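 MDA-MB-231 seeded at 2×10^5 cells/well, grown 24 h, pretreated with NAC (2.5 mM) for 2 h, then given 2 µM compound for 24 h. Cells loaded with DCFH-DA 30 min at 37°C in the dark, washed in PBS, resuspended in serum-free medium and read by flow cytometry; three independent experiments.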

Experiment [3] relates to MDA-MB-231. In words: Induction of cell cycle arrest in human MDA-MB-231 cells assessed as accumulation at S phase at 1 uM measured after 24 hrs by propidium iodide staining based flow cytometric method (reference value: 36.25%). The class given is functional.
Experiment [4] has as its system MDA-MB-231. In words: Inhibition of colony formation in human MDA-MB-231 cells assessed as fewer and smaller colonies at 0.5 to 1 uM incubated for 24 hrs followed by culturing in fresh medium for 10 days by crystal violet staining based assay. The class given is functional, cell-based. The conditions noted are these: dose 0.5-1 µM. The method in brief: as §1
Experiment [5] relates to MDA-MB-231. The experiment is described as follows: Induction of cell cycle arrest in human MDA-MB-231 cells assessed as accumulation at G0/G1 phase at 1 uM measured after 24 hrs by propidium iodide staining based flow cytometric method (reference value: 45.71%). The class given is functional.
Experiment [6] relates to MDA-MB-231. The experiment is described as follows: Induction of apoptosis in human MDA-MB-231 cells assessed as late apoptotic cells at 1 uM after 24 hrs by Annexin V/propidium iodide based flow cytometric analysis (reference value: 0.038%). The class given is functional. The method in brief: (§3)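 MDA-MB-231 cells (2×10^5/well) attached 24 h, then treated 24 h with 1, 1.5, 2 or 3 µM, DMSO as control. Cells harvested, PBS-washed, resuspended in binding buffer, stained with Annexin V and PI for 30 min at 37°C in the dark, and analysed by flow cytometry for quadrant percentages; three experiments.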

Experiment [7] concerns MDA-MB-231. In words: Antiproliferative activity against human MDA-MB-231 cells assessed as inhibition of cell proliferation rate at 4 uM pretreated with 40 uM NO scavenger, hemoglobin for 2 hrs followed by addition of compound and measured after 48 hrs by MTT assay. The class given is functional. Put shortly:
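MDA-MB-231 cells pretreated 2 h with the NO scavenger hemoglobin (2.5, 5, 10, 20, 40 µM), then given compound at 4 µM for a further 48 h. Inhibition rate read by MTT assay; mean ± SD, n = 3.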

Experiment [8] deals with MDA-MB-231. The experiment is described as follows: Induction of mitochondrial membrane potential depolarization in human MDA-MB-231 cells assessed as proportion of cells with depolarized MMP at 1.5 uM incubated for 18 hrs by JC-1 staining based flow cytometry (reference value: 0.72%). The format is functional.
Experiment [9] has as its system MDA-MB-231. The experiment is described as follows: Induction of apoptosis in human MDA-MB-231 cells assessed as downregulation of Bcl-2 expression at 1.5 to 6 uM measured after 8 hrs by Western blot analysis. The conditions noted are these: dose 1.5-6 µM. The format is functional, cell-based. The method in brief: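 MDA-MB-231 cells (8×10^5 per 60 mm dish) attached 24 h, then exposed 8 h to 1.5, 3 or 6 µM, DMSO as control. Lysates quantified by BCA; 30 µg protein run on 4–20% SDS-PAGE, transferred to PVDF, probed for Bcl-2, Bax, Bad, cleaved caspase-9, cleaved caspase-3 and PARP, with ECL detection. Densitometric relative levels; three experiments.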
Background: A western blot detects proteins with antibodies after separation by electrophoresis.

In experiment [10] the test system is MDA-MB-231. In words: Induction of mitochondrial membrane potential depolarization in human MDA-MB-231 cells assessed as proportion of cells with hyperpolarized MMP at 2 uM incubated for 18 hrs by JC-1 staining based flow cytometry (reference value: 98.4%). The format is functional.
For another experiment, the system named is MCF7. The experiment is described as follows: Anticancer activity against human MCF7 cells assessed as inhibition of cell proliferation measured after 48 hrs by MTT assay. The format is functional, cell-based. Conditions: MCF7, 48 h. The method in brief:
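Cells seeded at ~5,000/well, grown 24 h to partial monolayer, then exposed 48 h at 37°C, 5% CO2 to 0.5, 1, 2, 4, 10 and 20 µM (DMSO ≤0.1%). MTT final 0.5 mg/ml for 4 h, formazan dissolved in DMSO, A570. Survival expressed as % of untreated control; IC50 from dose-response curves; three independent experiments. MDA-MB-231, MCF-7, HepG2 in DMEM; A549 and LO-2 in RPMI-1640; 10% FBS.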

In experiment [11] the test system is MDA-MB-231. The experiment is described as follows: Induction of mitochondrial membrane potential depolarization in human MDA-MB-231 cells assessed as proportion of cells with hyperpolarized MMP at 1.5 uM incubated for 18 hrs by JC-1 staining based flow cytometry (reference value: 98.4%). The format is functional.
Experiment [12] deals with MDA-MB-231. The experiment is described as follows: Induction of cell cycle arrest in human MDA-MB-231 cells assessed as accumulation at G2/M phase at 2 uM measured after 24 hrs by propidium iodide staining based flow cytometric method (reference value: 18.55%). The class given is functional.
Experiment [13] relates to MDA-MB-231. The experiment is described as follows: Induction of apoptosis in human MDA-MB-231 cells assessed as early apoptotic cells at 3 uM after 24 hrs by Annexin V/propidium iodide based flow cytometric analysis (reference value: 0.94%). The class given is functional. The method in brief: as §3
For experiment [14], the system named is MDA-MB-231. The experiment is described as follows: Induction of reactive oxygen species production in human MDA-MB-231 cells at 2 uM preincubated with ROS scavenger, NAC for 2 hrs followed by incubation with compound for 24 hrs by DCFH-DA staining based flow cytometry analysis relative to control. The class given is functional. The method in brief:
as §2

Experiment [15] concerns MDA-MB-231. In words: Induction of apoptosis in human MDA-MB-231 cells assessed as necrotic cell at 1 uM after 24 hrs by Annexin V/propidium iodide staining based flow cytometric analysis (reference value: 0.019%). The format is functional. The method in brief: as §3
Experiment [16] in a line: Induction of intracellular reactive oxygen species generation in human MDA-MB-231 cells assessed as proportion of FL1-H negative cells at 2 uM measured after 24 hrs by DCFH-DA staining based flow cytometry analysis (reference value: 52.2%). The class given is functional, MDA-MB-23.
Experiment [17] has as its system MDA-MB-231. The experiment is described as follows: Antiproliferative activity in human MDA-MB-231 cells assessed as inhibition of cell viability at 1.5 to 3 uM pretreated with 10 uM necroptosis inhibitor, necrostatin-1 followed by addition of compound and measured after 48 hrs by MTT assay. The format is functional, cell-based. Conditions: dose 1.5-3 µM. The method in brief: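 MDA-MB-231 cells pretreated 1 h with necrostatin-1 (10 µM) or Z-VAD-FMK (20 µM), then exposed to compound at 1.5, 2 and 3 µM for another 48 h. Inhibition rates by MTT; inhibitors alone also tested 48 h for viability. Mean ± SD, n = 3.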

For experiment [18], the system named is MDA-MB-231. The experiment is described as follows: Induction of cell cycle arrest in human MDA-MB-231 cells assessed as accumulation at G2/M phase at 1 uM measured after 24 hrs by propidium iodide staining based flow cytometric method (reference value: 18.55%). The format is functional.

Activity calls are given as the source filed them. The calls are words filed in the database; no cut-off is given here.

Consider `COc1cc2cc(N)c(=O)oc2cc1OCCCOc1no[n+]([O-])c1S(=O)(=O)c1ccccc1`, for which the inhibition (commonly how much of the control response was suppressed) in the experiment on MDA-MB-23 was “Dose-dependent effect”. Moreover, the Activity was 93.2% in the experiment on MDA-MB-231 [1]; 51% in [2]; 28.05% with MDA-MB-231 [3]; 43.06% with MDA-MB-231 [5]; 8.17% with MDA-MB-231 [6]; 17.7% in the experiment on MDA-MB-231 [8]. For the same compound, the Activity with MDA-MB-231 [10] is listed as 67.8%; with MDA-MB-231 [11] it was 81.4%; in the experiment on MDA-MB-231 [12], 40.29%; in the experiment with MDA-MB-231 [13], 13.6%; in the experiment on MDA-MB-231 [15], 0.21%; in experiment [16], 11.2%. The Activity in the experiment on MDA-MB-231 [18] turned out to be 24.58%. In the experiment with MDA-MB-231 [4], the inhibition result was “Active”. Also, the inhibition at 4 µM in the experiment on MDA-MB-231 [7] stood at 39.5%. Further, in the experiment with MDA-MB-231 [9], the result was Active. In addition, in the experiment on MCF7, the IC50 – broadly, the concentration at which inhibition is half-maximal – was 1.91 µM. Moreover, the “fold change (FC)” value with MDA-MB-231 [14] was found to be 1.09. Besides, the result in the experiment on MDA-MB-231 [17] was inactive.

For the origin of these results see ChEMBL document CHEMBL4765333, “Novel NO-releasing scopoletin derivatives induce cell death via mitochondrial apoptosis pathway and cell cycle arrest” (Eur J Med Chem, 2020).
